Results as given in ChEMBL document CHEMBL5724801, “EUbOPEN Chemogenomics Library - Multiplex” (2024).
“And” between values parts separate entries of the source, which are not always exact repeats. Equal entries are not always repeated.

Test system: Fibroblast
Experiment: Multiplex assay against human fibroblast
Format: toxicity, cell-based
Summary of the method: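 Hoechst33342, BioTracker Green Microtubule Cytoskeleton Dye, MitoTracker Red and Annexin V Alexa Fluor 680 were added to live cells at seeding, and imaging on a CQ1 microscope at 37°C and 5% CO2 followed compound addition. Gating by CellPathfinder machine learning separated cells into Hoechst high-intensity objects or normal cells, then normal cells into healthy, pyknosed or fragmented nuclei, then pyknosed cells into mitotic or apoptotic. Per cents of healthy-nucleus cells are reported for the tubulin, mitochondrial-mass and membrane-permeability phenotypes.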

[1] = 12 h, 1 µM, compound concentration 1 uM
[2] = 12 h, 10 µM, compound concentration 10 uM
[3] = 24 h, 1 µM, compound concentration 1 uM
[4] = 24 h, 10 µM, compound concentration 10 uM
[5] = 48 h, 1 µM, compound concentration 1 uM
[6] = 48 h, 10 µM, compound concentration 10 uM

## O=C1[C@H](Cc2ccc(O)cc2)N2C(=O)CCN(C(=O)NCc3ccccc3)[C@H]2CN1Cc1cccc2ccccc12
[1]
  Population Apoptotic (%): 32% and 30%
  Population Fragmented Nuclei (%): 18% and 27%
  Population Healthy Nuclei (%): 57% and 45%
  Population Hoechst High Intensity Objects (%): 3% and 2%
  Population Membrane Permeable-Phenotype (%): 0% and 5%
  Population Mitochondria Different-Phenotype (%): 11% and 13%
  Population Mitotic Cells (%): 67% and 69%
  Population Normal (%): 96% and 97%
  Population Pyknosed Nuclei (%): 24% and 26%
  Population Tubulin-Different-Phenotype (%): 47% and 58%
  Total Cell Count: 160 and 152
[2]
  Population Apoptotic (%): 35% and 45%
  Population Fragmented Nuclei (%): 18% and 23%
  Population Healthy Nuclei (%): 58% and 45%
  Population Hoechst High Intensity Objects (%): 8% and 9%
  Population Membrane Permeable-Phenotype (%): 0% and 8%
  Population Mitochondria Different-Phenotype (%): 24% and 15%
  Population Mitotic Cells (%): 64% and 55%
  Population Normal (%): 91% and 90%
  Population Pyknosed Nuclei (%): 23% and 30%
  Population Tubulin-Different-Phenotype (%): 84% and 83%
  Total Cell Count: 146 and 144
[3]
  Population Apoptotic (%): 42% and 28%
  Population Fragmented Nuclei (%): 16% and 30%
  Population Healthy Nuclei (%): 62% and 47%
  Population Hoechst High Intensity Objects (%): 3% and 2%
  Population Membrane Permeable-Phenotype (%): 3% and 7%
  Population Mitochondria Different-Phenotype (%): 7% and 8%
  Population Mitotic Cells (%): 57% and 71%
  Population Normal (%): 96% and 97%
  Population Pyknosed Nuclei (%): 21% and 22%
  Population Tubulin-Different-Phenotype (%): 49% and 58%
  Total Cell Count: 158 and 147
[4]
  Population Apoptotic (%): 44% and 64%
  Population Fragmented Nuclei (%): 15% and 25%
  Population Healthy Nuclei (%): 62% and 47%
  Population Hoechst High Intensity Objects (%): 10% and 7%
  Population Mitochondria Different-Phenotype (%): 44% and 21%
  Population Mitotic Cells (%): 55% and 35%
  Population Normal (%): 89% and 92%
  Population Pyknosed Nuclei (%): 21% and 26%
  Population Tubulin-Different-Phenotype (%): 83%
  Total Cell Count: 141 and 137
[5]
  Population Apoptotic (%): 62% and 54%
  Population Fragmented Nuclei (%): 22% and 37%
  Population Healthy Nuclei (%): 59% and 45%
  Population Hoechst High Intensity Objects (%): 7% and 5%
  Population Membrane Permeable-Phenotype (%): 2% and 5%
  Population Mitochondria Different-Phenotype (%): 7% and 6%
  Population Mitotic Cells (%): 37% and 45%
  Population Normal (%): 92% and 94%
  Population Pyknosed Nuclei (%): 17%
  Population Tubulin-Different-Phenotype (%): 54% and 48%
  Total Cell Count: 164 and 135
[6]
  Population Apoptotic (%): 85% and 66%
  Population Fragmented Nuclei (%): 21% and 32%
  Population Healthy Nuclei (%): 58% and 53%
  Population Hoechst High Intensity Objects (%): 15% and 10%
  Population Membrane Permeable-Phenotype (%): 0% and 5%
  Population Mitochondria Different-Phenotype (%): 50% and 38%
  Population Mitotic Cells (%): 14% and 33%
  Population Normal (%): 84% and 89%
  Population Pyknosed Nuclei (%): 20% and 14%
  Population Tubulin-Different-Phenotype (%): 85% and 94%
  Total Cell Count: 124 and 119

## Cl.c1ccc2c(c1)CCC[C@H]2Nc1nc2ccccc2[nH]1
[1]
  Population Apoptotic (%): 11.32% and 10.42%
  Population Fragmented Nuclei (%): 9.36% and 5.1%
  Population Healthy Nuclei (%): 64.53% and 70.41%
  Population Hoechst High Intensity Objects (%): 0%
  Population Membrane Permeable-Phenotype (%): 6.11% and 2.17%
  Population Mitochondria Different-Phenotype (%): 6.87% and 9.42%
  Population Mitotic Cells (%): 88.68% and 89.58%
  Population Normal (%): 100%
  Population Pyknosed Nuclei (%): 26.11% and 24.49%
  Population Tubulin-Different-Phenotype (%): 18.32% and 18.12%
  Total Cell Count: 203 and 196
[2]
  Population Apoptotic (%): 5% and 13.89%
  Population Fragmented Nuclei (%): 8.94% and 7.57%
  Population Healthy Nuclei (%): 46.37% and 72.97%
  Population Hoechst High Intensity Objects (%): 0%
  Population Membrane Permeable-Phenotype (%): 8.43% and 2.96%
  Population Mitochondria Different-Phenotype (%): 10.84% and 15.56%
  Population Mitotic Cells (%): 95% and 86.11%
  Population Normal (%): 100%
  Population Pyknosed Nuclei (%): 44.69% and 19.46%
  Population Tubulin-Different-Phenotype (%): 24.1% and 30.37%
  Total Cell Count: 179 and 185
[3]
  Population Apoptotic (%): 11.36% and 6.25%
  Population Fragmented Nuclei (%): 6.72% and 4.74%
  Population Healthy Nuclei (%): 74.79% and 78.42%
  Population Hoechst High Intensity Objects (%): 0%
  Population Membrane Permeable-Phenotype (%): 4.49% and 2.01%
  Population Mitochondria Different-Phenotype (%): 8.43% and 5.37%
  Population Mitotic Cells (%): 88.64% and 93.75%
  Population Normal (%): 100%
  Population Pyknosed Nuclei (%): 18.49% and 16.84%
  Population Tubulin-Different-Phenotype (%): 17.98% and 10.07%
  Total Cell Count: 238 and 190
[4]
  Population Apoptotic (%): 6.56% and 11.11%
  Population Fragmented Nuclei (%): 8.38% and 10.7%
  Population Healthy Nuclei (%): 57.54% and 74.87%
  Population Hoechst High Intensity Objects (%): 0%
  Population Membrane Permeable-Phenotype (%): 2.91% and 1.43%
  Population Mitochondria Different-Phenotype (%): 13.59% and 7.86%
  Population Mitotic Cells (%): 93.44% and 88.89%
  Population Normal (%): 100%
  Population Pyknosed Nuclei (%): 34.08% and 14.44%
  Population Tubulin-Different-Phenotype (%): 35.92% and 30.71%
  Total Cell Count: 179 and 187
[5]
  Population Apoptotic (%): 7.14% and 20%
  Population Fragmented Nuclei (%): 7.17% and 4.5%
  Population Healthy Nuclei (%): 87.25% and 88%
  Population Hoechst High Intensity Objects (%): 0%
  Population Membrane Permeable-Phenotype (%): 0.91% and 2.27%
  Population Mitochondria Different-Phenotype (%): 9.13% and 3.98%
  Population Mitotic Cells (%): 92.86% and 80%
  Population Normal (%): 100%
  Population Pyknosed Nuclei (%): 5.58% and 7.5%
  Population Tubulin-Different-Phenotype (%): 5.48% and 13.64%
  Total Cell Count: 251 and 200
[6]
  Population Apoptotic (%): 21.05% and 50%
  Population Fragmented Nuclei (%): 12.39% and 11.11%
  Population Healthy Nuclei (%): 78.9% and 84.44%
  Population Hoechst High Intensity Objects (%): 0%
  Population Membrane Permeable-Phenotype (%): 1.74% and 4.21%
  Population Mitochondria Different-Phenotype (%): 6.4% and 3.68%
  Population Mitotic Cells (%): 78.95% and 50%
  Population Normal (%): 100%
  Population Pyknosed Nuclei (%): 8.72% and 4.44%
  Population Tubulin-Different-Phenotype (%): 19.19% and 32.11%
  Total Cell Count: 218 and 225
